Results as given in ChEMBL document CHEMBL1150416, “Design, synthesis and spectroscopic studies of resveratrol aliphatic acid ligands of human serum albumin” (Bioorg Med Chem, 2008).

Columns and labels:
Albumin [1] = biological target: T1, Albumin (Homo sapiens, UniProt P02768); test: Binding affinity to human serum albumin by fluorescence quenching measurement; format: ADME; details: isolated protein
Summary of the method: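 HSA intrinsic (Trp) fluorescence quenching at 298 K in 50 mM phosphate buffer, pH 7. HSA was held at a fixed level while compound amounts were increased. Excitation 280 nm, emission recorded 290–360 nm, intensity taken at 350 nm; samples read 2 min after mixing, with buffer blanks. Ka was obtained by fitting the modified Stern–Volmer equation.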

[2] = Aqueous solubility assessed per 100 g in pure water; details: pH 7
[3] = Solubility in phosphate buffer assessed per 100 g at pH 7; format: physicochemical
Summary of the method: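 Excess solid stirred 1 h with pure water or 50 mM phosphate buffer (pH 7; 20 mM NaH2PO4 + 30 mM Na2HPO4) in a sealed dual-wall flask held at 295 K by circulating water. The solid was removed by two 2-min centrifugations. Dissolved content was read by UV–vis at 304 nm and converted using an extinction coefficient of 33,913 M-1 cm-1.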

Albumin [4] = biological target: T1, Albumin; test: Binding affinity to human serum albumin assessed as increase in drug-induced fluorescence at 4 uM by fluorescence enhancing measurement; format: ADME; details: isolated protein
Summary of the method: (§1)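 HSA binding was read as the resveratrol-moiety fluorescence at 388 nm. The compound was fixed at 4 µM in 50 mM phosphate buffer, pH 7, with HSA either fixed at 4 µM or increased from 2 to 16 µM, at 298 K. Solutions were read 2 min after mixing against buffer/HSA blanks. Ka came from a non-linear fit of fluorescence versus [HSA].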

[5] = Solubility in over saturated phosphate buffer assessed per 100 g at pH 7 after 2 mins; format: physicochemical; details: pH 7, 2 min
Summary of the method: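 Over-saturated solution made by tapping a suspension in 50 mM phosphate buffer (pH 7) for 2 min at 295 K. Content was read by UV–vis at 304 nm and converted using an extinction coefficient of 33,913 M-1 cm-1.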

Albumin [6] = biological target: T1, Albumin; test: Binding affinity to human serum albumin assessed as decrease in UV absorbance by UV-vis measurement; format: ADME; set-up: scale not given: the % may be the effect or the level left; details: isolated protein
Summary of the method: (§2)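 The compound was held at 4 µM in 50 mM phosphate buffer, pH 7 (20 mM NaH2PO4 and 30 mM Na2HPO4), and HSA was added at increasing concentrations. UV–vis absorbance of the compound was read at 318 nm, 2 min after thorough mixing. Buffers without HSA and with matching HSA levels served as blanks. Each compound solution was used only once.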

Albumin [7] = biological target: T1, Albumin; test: Binding affinity to human serum albumin at 4 uM by fluorescence enhancing measurement; format: ADME; details: isolated protein; summary of the method: as §1
Albumin [8] = biological target: T1, Albumin; test: Binding affinity to human serum albumin at 4 uM by UV-vis measurement; format: ADME; summary of the method: as §2

T1 sequence (P02768 whole entry): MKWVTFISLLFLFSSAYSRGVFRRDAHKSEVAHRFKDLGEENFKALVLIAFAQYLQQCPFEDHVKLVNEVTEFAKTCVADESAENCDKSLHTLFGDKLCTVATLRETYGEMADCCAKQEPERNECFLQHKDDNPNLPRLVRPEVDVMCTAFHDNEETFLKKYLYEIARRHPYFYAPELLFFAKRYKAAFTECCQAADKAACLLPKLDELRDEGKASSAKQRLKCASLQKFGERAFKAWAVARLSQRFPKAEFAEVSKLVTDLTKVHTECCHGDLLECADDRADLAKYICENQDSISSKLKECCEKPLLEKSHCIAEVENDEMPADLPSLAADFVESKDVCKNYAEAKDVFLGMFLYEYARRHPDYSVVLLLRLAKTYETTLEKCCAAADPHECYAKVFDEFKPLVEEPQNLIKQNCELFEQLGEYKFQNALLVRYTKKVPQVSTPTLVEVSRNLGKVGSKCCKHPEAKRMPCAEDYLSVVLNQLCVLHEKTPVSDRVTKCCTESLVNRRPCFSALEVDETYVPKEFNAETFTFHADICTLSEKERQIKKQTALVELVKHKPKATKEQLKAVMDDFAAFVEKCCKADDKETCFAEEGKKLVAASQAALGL

SMILES	Ka (Albumin [1])	solubility [2]	solubility [3]	Activity (Albumin [4])	solubility [5]	Activity (Albumin [6])	Ka (Albumin [7])	Kd (Albumin [8])	Ka (Albumin [8]; human, isolated protein, 4 µM)
O=C(O)COc1ccc(/C=C/c2cc(O)cc(O)c2)cc1	2.95 ×10⁵ /M	80.91 mg	313.8 mg	50%	867.8 mg				
O=C(O)CCCCCOc1ccc(/C=C/c2cc(O)cc(O)c2)cc1 [RESVERATROL HEXANOIC ACID]	67 ×10⁵ /M	4.52 mg	10.54 mg			20%	31.2 ×10⁵ /M	382 nM	26.2 ×10⁵ /M

Second part, led by results:

Ka (Albumin [1])	solubility [2]	solubility [3]	Activity (Albumin [4])	solubility [5]	SMILES	Activity (Albumin [6])	Ka (Albumin [7])	Kd (Albumin [8])	Ka (Albumin [8]; human, isolated protein, 4 µM)
3.05 ×10⁵ /M	0.032 mg	0.085 mg			COC(=O)CCCCCOc1ccc(/C=C/c2cc(O)cc(O)c2)cc1				
1.14 ×10⁵ /M	1.93 mg	1.4 mg			CCOC(=O)COc1ccc(/C=C/c2cc(O)cc(O)c2)cc1				
1.64 ×10⁵ /M	3.24 mg	3.24 mg			Oc1ccc(/C=C/c2cc(O)cc(O)c2)cc1 [RESVERATROL]				
